Consider 13 molecules from PubChem BioAssay.

A word on the inhibition: it is the change of the read-out against control, counted positive when it falls.

Active and inactive are the calls of the source.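 The calls were made as follows, unless noted: active = compounds giving at least 50% inhibition in the cell-based MKP-3 phosphatase rescue imaging test; inactive = the rest.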

Test [1] in a line: inhibitors of TNFa-induced NFkB p65 translocation, primary screen, imaging, HUVEC, MLSMR starter and 10KST1 sets (AID 438;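 active = inhibition above 20% together with a positive visual image hit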;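 also: compound added about 3h40 before a 20 min TNFalpha stimulation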;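 as to inhibition: signal is the nuclear over cytoplasmic p65 intensity ratio per well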). Conditions: HUVEC TNFa-induced p65 nuclear translocation; cell count: measured here: nuclei count (cytotoxicity indicator), at 2.08 µM; inhibition: at 2 µM, stronger effect = higher value, 0% TNFa-plus-vehicle, 100% no-TNFa wells.
Test [2] in a line: endothelial E-selectin expression blockers – imaging, HUVEC, immunofluorescence, MLSMR starter and 10KST1 sets, primary screen (AID 487;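 active = visually confirmed hit in the image check and inhibition above 20%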;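 as to inhibition: signal is fraction of cell area covered by stained E-selectin grains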;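 as to nuclei count: 100% = median nuclei count of all wells on the same plate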). To be noted: HUVEC TNFalpha-induced E-selectin immunofluorescence imaging, at 2 µM; inhibition: stronger effect = higher value; nuclei count: measured here: cell number, toxicity.
Test [3] can be described thus: Primary imaging screen for DUSP6 inhibitors that restore phospho-Erk in transfected HeLa cells, chemical complementation (AID 609).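 As to inhibition: phospho-Erk level distribution per well compared with pooled transfected vehicle control wells.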 Conditions: HeLa MKP-3 transfected, phospho-Erk imaging KS statistic, at 10 µM, cells stimulated with TPA for 15 min.
For test [4], the target named is Dual specificity protein phosphatase 6 (Homo sapiens) (UniProt Q16828). The description is as above. To be noted: HeLa MKP-3 transfected, phospho-Erk imaging KS statistic; at 10 µM; stronger effect = higher value; cells stimulated with TPA for 15 min.
Dual specificity protein phosphatase 6 (Homo sapiens), sequence (Q16828 whole entry, looked up): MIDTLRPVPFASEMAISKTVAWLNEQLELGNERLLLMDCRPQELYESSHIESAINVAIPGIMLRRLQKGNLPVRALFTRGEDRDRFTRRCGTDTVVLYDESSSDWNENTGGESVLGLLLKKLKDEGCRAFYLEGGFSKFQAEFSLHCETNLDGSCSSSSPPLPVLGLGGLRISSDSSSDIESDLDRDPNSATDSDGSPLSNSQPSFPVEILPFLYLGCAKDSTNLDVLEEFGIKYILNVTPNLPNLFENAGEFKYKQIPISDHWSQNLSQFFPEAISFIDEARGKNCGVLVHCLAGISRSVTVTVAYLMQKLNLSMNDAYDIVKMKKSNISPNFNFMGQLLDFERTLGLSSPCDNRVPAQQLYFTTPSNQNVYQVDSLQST
Test [5] deals with Voltage-gated potassium channel subunit beta-2 (Rattus norvegicus) (UniProt P62483). Description: inhibitors of rat Kvbeta2 reductase activity – biochemical, NADPH fluorescence, primary screen (AID 622;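 active = fluorescence slope higher than the sample average by over 3 SD, cut at about -0.22 in these data, passing the limit was not always enough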;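 also: slope of raw intensity against log time taken from 70 to 1610 s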). To be noted: recombinant KvBeta, 4-cyanobenzaldehyde reduction, at 10 µM, stronger effect = higher value.
Voltage-gated potassium channel subunit beta-2 (Rattus norvegicus), sequence (P62483 whole entry, looked up): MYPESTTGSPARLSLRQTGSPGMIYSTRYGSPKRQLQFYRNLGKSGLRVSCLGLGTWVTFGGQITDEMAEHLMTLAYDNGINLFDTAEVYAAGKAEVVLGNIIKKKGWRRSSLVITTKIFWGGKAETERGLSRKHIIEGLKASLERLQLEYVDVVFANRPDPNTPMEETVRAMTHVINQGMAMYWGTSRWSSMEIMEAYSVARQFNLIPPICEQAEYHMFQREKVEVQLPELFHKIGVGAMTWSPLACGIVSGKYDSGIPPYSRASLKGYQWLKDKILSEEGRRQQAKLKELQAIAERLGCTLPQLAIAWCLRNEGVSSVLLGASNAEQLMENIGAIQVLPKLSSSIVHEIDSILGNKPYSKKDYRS
Test [6] shares this target. Description: enhancers of rat Kvbeta2 NADPH turnover – biochemical, NADPH fluorescence, primary screen (AID 623;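 active = NADPH fluorescence slope more negative than the mean of all samples by about 3 SD, 99.7% confidence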;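 also: fluorescence intensity change per second fitted from 20 to 320 s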). Conditions: Recombinant KvBeta, NADPH fluorescence decrease slope, 10 min; at 10 µM; stronger effect = lower value.
The target of test [7] is Alpha-2C adrenergic receptor (Homo sapiens) (UniProt P18825). As to the kind of experiment: compounds altering alpha2C-coupled GIRK flux – cell-based, HEK293 alpha2C/GIRK1/2, thallium flux, primary screen (AID 624;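 active = fluorescence slope after compound addition differing from the mean of all screened samples at 99.7% confidence, in either direction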;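 also: slope of fluorescence ratio to pre-addition baseline per second over 15 to 24 s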). Conditions: thallium flux BTC fluorescence, at 10 µM, actives lie on both sides.
Alpha-2C adrenergic receptor (Homo sapiens), sequence (P18825 whole entry, looked up): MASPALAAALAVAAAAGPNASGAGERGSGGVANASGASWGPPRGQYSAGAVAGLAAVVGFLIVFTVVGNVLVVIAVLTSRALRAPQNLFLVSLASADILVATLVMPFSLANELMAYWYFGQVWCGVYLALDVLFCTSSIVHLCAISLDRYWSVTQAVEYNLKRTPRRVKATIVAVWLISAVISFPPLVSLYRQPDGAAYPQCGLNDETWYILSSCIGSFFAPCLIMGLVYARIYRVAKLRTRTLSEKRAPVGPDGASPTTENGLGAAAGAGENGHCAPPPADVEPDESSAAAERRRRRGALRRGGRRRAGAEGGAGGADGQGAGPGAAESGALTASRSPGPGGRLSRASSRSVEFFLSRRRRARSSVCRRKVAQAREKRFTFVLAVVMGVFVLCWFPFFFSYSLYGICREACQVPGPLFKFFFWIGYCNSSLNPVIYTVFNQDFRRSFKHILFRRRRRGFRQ
Test [8] can be described thus: inhibitors of larval lipid processing in zebrafish, primary screen, whole organism, PED6 fluorescence, gall bladder and intestine (AID 686;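 active = a full or partial loss of lipid-probe fluorescence in the fish gall bladder, intestine or both, judged by eye; inactive = no fluorescence loss, or compound toxic to the fish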;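 also: larvae 5 to 7 days old with five fish per well; signal comes from phospholipase A2 cleavage of quenched PED6 carried via bile; overnight exposure to compound and PED6 before scoring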). Conditions: Zebrafish larvae PED6 lipid processing, fluorescence scoring; screened at 20 µM (by protocol). An outline of the steps:
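system = live zebrafish larvae aged 5-7 days, whole organism | probe or stimulus = ingested quenched lipid PED6 at 100 nM | doses = 20 µM single dose | timing = overnight exposure | detection = fluorescence microscopy with visual scoring of gall bladder and intestine | read-out = visual per-well fluorescence inhibition score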

Test [9] can be described thus: loss of swimming-algae plug formation – whole organism, Chlamydomonas reinhardtii, WT vs cilia-less mutant, absorbance, 96-well, primary screen (AID 463189;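 active = inhibition at or above 50% relative to wild type and mutant plate controls; inactive = inhibition below 50%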;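 also: 0% = wild type cc124 cells in DMSO and 100% = ciliumless bld1 mutant cells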). To be noted: Chlamydomonas reinhardtii gravitaxis, OD600 absorbance, 2 days; at 10 µM; stronger effect = higher value.
Where [10] appears, read: measured here: cell density z-score.
Setting [11] is: measured here: nuclear c-Myc green intensity z-score.
Where [12] appears, read: measured here: nuclear pErk red intensity z-score, stronger effect = higher value.

With `COc1cccc(OC)c1OCC(C)CNCC1CCCO1` (centres undefined), the cell count in [1] amounted to 524. In addition, the inhibition in [1] was -5.6% (inactive); in test [2] it was -156% (inactive); in test [4] it was 9.39% (inactive); in test [9], 11.3% (inactive). The nuclei count in test [2] was determined as 123%. Besides, the z-score in [3] (setting [10]) was -1; in test [3] (setting [11]), 1.14; in test [3] (setting [12]), 1.28. Besides, the fluorescence slope in [5] is -0.524 (inactive). Moreover, the NADPH fluorescence slope in [6] was -5e-05 (inactive). Further, the slope in test [7] is 0.00511 (inactive). Also, in test [8], the outcome was inactive.

For the molecule `CCCCNC1=C(Br)C(=O)CC(C)(C)C1`, in [1], the cell count amounted to 372. Moreover, the inhibition was -30.7% (inactive) in test [1], -34.3% (inactive) in test [2], 11.9% (inactive) in test [4] and 23.6% (inactive) in test [9]. Also, in test [2], the nuclei count is 101%. The results for the z-score in test [3] (setting [10]), in test [3] (setting [11]) and in [3] (setting [12]) were -0.472, 1.05 and 0.291, respectively. Also, in [5], the fluorescence slope is -0.52 (inactive). Besides, in [6], the NADPH fluorescence slope is -9.2e-05 (inactive). Besides, in test [7], the slope was 0.00547 (inactive). Moreover, the result in test [8] was inactive.

Turning to `CCOCc1nc(N)[nH]c(=O)c1Cc1ccc(OC(C)C)cc1`, the cell count in test [1] is 350. Besides, the inhibition in test [1] was -14.1% (inactive); in [2], -184% (inactive); in test [4] it was 17% (inactive); in test [9], 23.2% (inactive). For the same molecule, the nuclei count in [2] worked out at 133%. For the same molecule, the z-score in test [3] (setting [10]) is 0.756; in test [3] (setting [11]), -0.664; in test [3] (setting [12]), -2.13. Also, the fluorescence slope in test [5] was -0.436 (inactive). The NADPH fluorescence slope in test [6] is -2e-05 (inactive). In addition, the slope in test [7] was 0.00784 (inactive). Besides, in test [8], the call was inactive.

As for `Cc1ccc(N2C(=O)CC(N(O)C3CC(=O)N(c4ccc(C)cc4)C3=O)C2=O)cc1` (centres undefined), in [1], the cell count was 364. Also, the inhibition is 0% (inactive) in test [1], 28.2% (inactive) in test [2], -0.584% (inactive) in test [4] and 54.9% (active) in test [9]. The nuclei count in [2] came out at 126%. Besides, the z-score came to 0.996 in test [3] (setting [10]), 0.402 in [3] (setting [11]) and 0.988 in test [3] (setting [12]). Besides, in test [5], the fluorescence slope is -0.427 (inactive). For the same molecule, the NADPH fluorescence slope in [6] is -0.000136 (inactive). Also, the slope in test [7] is 0.0056 (inactive). Further, in test [8], the call was inactive.

For `COc1ccccc1Nc1ncc(-c2cccs2)s1`, the cell count in test [1] came out at 545. The inhibition in [1] was -13.8% (inactive); in [2] it was -286% (inactive); in test [4], 1.48% (inactive); in test [9], 11.6% (inactive). For the same molecule, in test [2], the nuclei count was determined as 200%. Moreover, the figures for the z-score in [3] (setting [10]), in test [3] (setting [11]) and in test [3] (setting [12]) were -0.0769, -1.21 and 0.25, respectively. The fluorescence slope in test [5] was -0.5 (inactive). Besides, the NADPH fluorescence slope in test [6] is -5.4e-05 (inactive). Further, in [7], the slope is 0.00327 (inactive). For the same molecule, the outcome in test [8] was inactive.

For the molecule `Cc1cc(OCCN2CCCCC2)nc2ccccc12`, in test [1], the cell count came to 482. For the same molecule, the inhibition in test [1] is 6.3% (inactive); in [2], -39.5% (inactive); in test [4] it was 26.3% (inactive); in test [9], 39.2% (inactive). Also, in test [2], the nuclei count was 95%. The z-score in test [3] (setting [10]) is 1.18; in [3] (setting [11]), -0.61; in [3] (setting [12]), -0.992. Besides, the fluorescence slope in test [5] is -0.332 (inactive). Moreover, the NADPH fluorescence slope in test [6] is 1.4e-05 (inactive). In [7], the slope was 0.0054 (inactive). Also, in test [8], the molecule was classed as inactive.

As for `CC(=O)N/C(=N/c1nc(C)cc(C)n1)Nc1ccc(NC(C)=O)cc1`, the cell count in test [1] was determined as 647. The inhibition in test [1] is 3.8% (inactive); in test [2], -35% (inactive); in test [4], -1.12% (inactive); in test [9], 1.67% (inactive). Besides, the nuclei count in [2] came to 154%. For the same molecule, the values for the z-score in test [3] (setting [10]), in [3] (setting [11]) and in [3] (setting [12]) were 1.7, -1.09 and -1.09, respectively. Moreover, in test [5], the fluorescence slope was -0.509 (inactive). Also, in test [6], the NADPH fluorescence slope was -6.6e-05 (inactive). Also, the slope in [7] is 0.00481 (inactive). For the same molecule, the result in test [8] was inactive.

On to `COc1ccc(OC)c(C2/C(=C(/O)c3ccc(C)cc3)C(=O)C(=O)N2Cc2ccco2)c1` (centres undefined), for which the cell count in test [1] is 561. Further, the inhibition in test [1] was -1.8% (inactive); in [2] it was -18.5% (inactive); in test [4], -7.86% (inactive); in [9] it was -7.49% (inactive). This molecule also displayed a nuclei count in [2] of 143%. For the same molecule, the z-score in test [3] (setting [10]) was 1.28; in [3] (setting [11]), 0.438; in test [3] (setting [12]), 0.373. Moreover, the fluorescence slope in [5] is -0.568 (inactive). The NADPH fluorescence slope in test [6] was -1.3e-05 (inactive). Besides, the slope in test [7] was 0.00557 (inactive). In addition, the call in test [8] was inactive.

On to `CN1CCN(CCCCC(=O)c2ccccc2)CC1`, for which the cell count in test [1] was determined as 600. Besides, the inhibition is -9.1% (inactive) in [1], 14.9% (inactive) in test [2], -6.06% (inactive) in test [4] and 68.4% (active) in test [9]. In test [2], this molecule yielded a nuclei count of 183%. Also, the z-score is 0.5 in test [3] (setting [10]), -1.07 in [3] (setting [11]) and -0.798 in [3] (setting [12]). For the same molecule, in test [5], the fluorescence slope was -0.397 (inactive). Further, the NADPH fluorescence slope in test [6] was 1.3e-06 (inactive). Moreover, in test [7], the slope is 0.00562 (inactive). Besides, in test [8], the outcome was inactive.

As for `Cc1c(N=Cc2c(O)n(C3CCCCC3)c(=O)[nH]c2=O)c(=O)n(-c2ccccc2)n1C`, the cell count in test [1] came to 671. The inhibition is -20.1% (inactive) in [1], -93.8% (inactive) in test [2], 21% (inactive) in test [4] and -4.72% (inactive) in test [9]. In addition, in [2], the nuclei count came to 139%. For the same molecule, the figures for the z-score in test [3] (setting [10]), in test [3] (setting [11]) and in [3] (setting [12]) were -0.195, -1.05 and 0.314, respectively. For the same molecule, in test [5], the fluorescence slope was -0.396 (inactive). For the same molecule, in test [6], the NADPH fluorescence slope is -3e-05 (inactive). In test [7], the slope was 0.00508 (inactive). In addition, the outcome in [8] is “active; weak signal in gallbladder and intestine”.

For the molecule `O=S1(=O)C[C@@H](N2CCOCC2)[C@H](N2CCOCC2)C1`, the cell count in test [1] amounted to 513. In addition, the inhibition in [1] is 3.1% (inactive); in [2] it was -110% (inactive); in test [4], -3.5% (inactive); in [9], 3.28% (inactive). The nuclei count in test [2] came to 133%. In addition, the z-score in test [3] (setting [10]) was -0.578; in test [3] (setting [11]), 0.935; in [3] (setting [12]), 0.179. Moreover, the fluorescence slope in test [5] was -0.462 (inactive). Moreover, the NADPH fluorescence slope in test [6] is -7.3e-05 (inactive). In addition, the slope in [7] was 0.00558 (inactive). The molecule was classed as inactive in test [8].

In the case of `COc1ccccc1Cn1c2nc3ccccc3nc2c2c(=O)n(CC(C)C)cnc21`, the cell count in [1] is 340. Besides, the inhibition in [1] was -7.7% (inactive); in test [2], -28.2% (inactive); in [4] it was -8.59% (inactive); in [9] it was 6.68% (inactive). Besides, the nuclei count in [2] worked out at 148%. Also, the z-score is 0.356 in test [3] (setting [10]), -0.852 in test [3] (setting [11]) and -0.477 in test [3] (setting [12]). Moreover, the fluorescence slope in test [5] was -0.425 (inactive). For the same molecule, the NADPH fluorescence slope in test [6] is -0.000144 (inactive). Besides, in [7], the slope is 0.00898 (inactive). Also, the result in [8] was inactive.

`COc1ccc(OC)c(C2/C(=C(/O)c3cnn(-c4ccccc4)c3C)C(=O)C(=O)N2CCN(C)C)c1` (centres undefined): the cell count in test [1] was 452. Further, the inhibition is 1.9% (inactive) in [1], 8.9% (inactive) in [2], -1.75% (inactive) in [4] and 12% (inactive) in test [9]. The molecule also returned a nuclei count in test [2] of 86.9%. In addition, the z-score in test [3] (setting [10]) is -1.51; in test [3] (setting [11]), 0.604; in [3] (setting [12]) it was -0.829. In test [5], the fluorescence slope is -0.47 (inactive). In addition, the NADPH fluorescence slope in test [6] is -9.5e-06 (inactive). For the same molecule, the slope in [7] was 0.00657 (inactive). Also, in test [8], the result was inactive.
